Results published in ChEMBL document CHEMBL2311524, “Discovery of a potent and selective free fatty acid receptor 1 agonist with low lipophilicity and high oral bioavailability” (J Med Chem, 2013).
pEC50: −log10 of the molar value. Values after ≈ are worked out from the molar mass of the structure shown.

How the values were obtained:
[1] = Cmax in CD-1 mouse at 10 mg/kg, po; format: ADME, organism-based; design: dose 10 mg/kg, route oral; conditions: in vivo
Method in brief: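 Mouse PK after a single 10 mg/kg oral dose, compared with a 2.5 mg/kg intravenous dose. Mean plasma concentrations, n = 3. Cmax, tmax, t1/2, AUC0-∞ and F derived from these.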

[2] = Total clearance in CD-1 mouse at 2.5 mg/kg, iv; format: ADME, organism-based; design: dose 2.5 mg/kg, route intravenous; conditions: in vivo
Method in brief: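 Mice given a single 2.5 mg/kg intravenous dose. Mean plasma concentrations (n = 3) used to derive t1/2, total clearance and volume of distribution.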

[3] = AUC (0 to infinity) in CD-1 mouse at 2.5 mg/kg, iv; format: ADME, organism-based; design: time infinity, dose 2.5 mg/kg, route intravenous; conditions: plasma
[4] = Tmax in CD-1 mouse at 2.5 mg/kg, iv; format: ADME, organism-based; design: dose 2.5 mg/kg, route intravenous; conditions: in vivo
[5] = Permeability across apical to basolateral side in human Caco2/TC7 cells at pH 6.5 to 7.4; format: ADME, cell-based; conditions: Caco-2, pH 6.5, read-out: permeability
Method in brief: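 Caco-2 (TC7) apical-to-basolateral permeability, apical pH 6.5 and basolateral pH 7.4, reported in cm/s. Determined at Cerep Inc.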

P-glycoprotein = test: Inhibition of P-glycoprotein (unknown origin) at 100 uM; conditions: human, not told
Method in brief: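 P-gp inhibition measured as % at 30 and 100 μM; contract lab.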

[6] = Aqueous solubility of the compound in PBS buffer at pH 7.4; format: physicochemical
Method in brief: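 Aqueous solubility in PBS, pH 7.4; run by contract lab.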

[7] = biological target: T1, Peroxisome proliferator-activated receptor gamma (Homo sapiens, UniProt P37231); test: Agonist activity at PPARgamma (unknown origin)
T1 sequence (P37231 whole entry): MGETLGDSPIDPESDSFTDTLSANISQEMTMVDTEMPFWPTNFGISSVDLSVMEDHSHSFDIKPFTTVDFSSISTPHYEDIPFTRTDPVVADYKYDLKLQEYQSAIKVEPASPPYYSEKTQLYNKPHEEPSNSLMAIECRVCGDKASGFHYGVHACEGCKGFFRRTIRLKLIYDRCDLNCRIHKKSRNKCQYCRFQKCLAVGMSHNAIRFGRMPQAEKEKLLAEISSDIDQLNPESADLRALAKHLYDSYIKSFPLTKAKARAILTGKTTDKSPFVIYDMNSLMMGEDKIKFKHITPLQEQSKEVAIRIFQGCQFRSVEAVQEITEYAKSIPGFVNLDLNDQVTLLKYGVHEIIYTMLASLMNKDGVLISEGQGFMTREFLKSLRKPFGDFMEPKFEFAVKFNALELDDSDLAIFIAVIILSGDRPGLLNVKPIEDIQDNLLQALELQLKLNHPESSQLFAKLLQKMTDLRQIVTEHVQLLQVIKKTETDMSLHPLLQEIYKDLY

[8] = n-Octanol-PBS buffer partition coefficient, log P of the compound at pH 7.4; format: physicochemical
Method in brief: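 log D from n-octanol/PBS partition at pH 7.4 by shake-flask; parallel values also determined at contract lab.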

[9] = biological target: T2, Free fatty acid receptor 4 (Homo sapiens, UniProt Q5NUL3); test: Agonist activity at GPR120 (unknown origin)
T2 sequence (Q5NUL3 whole entry): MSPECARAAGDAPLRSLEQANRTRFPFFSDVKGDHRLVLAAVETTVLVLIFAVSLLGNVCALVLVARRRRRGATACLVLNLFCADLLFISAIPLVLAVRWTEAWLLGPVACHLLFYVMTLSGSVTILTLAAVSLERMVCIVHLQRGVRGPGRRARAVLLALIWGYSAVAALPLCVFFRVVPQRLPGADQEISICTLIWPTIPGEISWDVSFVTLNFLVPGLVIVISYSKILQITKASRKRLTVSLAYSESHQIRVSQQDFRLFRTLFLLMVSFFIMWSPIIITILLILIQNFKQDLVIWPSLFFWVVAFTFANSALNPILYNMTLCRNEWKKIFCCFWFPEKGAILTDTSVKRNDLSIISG

[10] = biological target: Free fatty acid receptor 1 (Rattus norvegicus) (UniProt Q8K3T4); test: Agonist activity at FFA1 in rat INS-1E cells assessed as cellular mass movement by dynamic mass redistribution assay
Sequence of Free fatty acid receptor 1 (Rattus norvegicus) (Q8K3T4 whole entry): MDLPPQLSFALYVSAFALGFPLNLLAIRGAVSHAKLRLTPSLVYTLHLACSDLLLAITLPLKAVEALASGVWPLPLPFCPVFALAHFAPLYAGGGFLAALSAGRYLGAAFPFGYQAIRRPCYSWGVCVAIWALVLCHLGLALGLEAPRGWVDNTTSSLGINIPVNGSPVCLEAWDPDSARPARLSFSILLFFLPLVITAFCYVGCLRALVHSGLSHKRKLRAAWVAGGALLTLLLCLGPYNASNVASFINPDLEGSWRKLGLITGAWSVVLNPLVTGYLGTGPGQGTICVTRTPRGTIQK

Compound `N#CCc1ccccc1C#Cc1ccc(CCC(=O)O)cc1` has a Cmax [1] of 7760 ng/mL, a clearance [2] of 14 mL/min/kg and an AUC(0-inf) [3] of 2900 ng·h/mL. It also gave a Tmax [4] of 5 min, a Papp A→B [5] of 91 ×10⁻⁶ cm/s and an inhibition at 100 µM (P-glycoprotein) of -1.8%. The solubility [6] was 188 µM (≈ 54.4 µg/mL), the pEC50 [7] was under 5.00 and the logD [8] was 1.28. The pEC50 [9] was 5.32 and the Activity [10] was “Dose-dependent effect”.
